In one series the test system is hNaa60 1–184. Description: Size-exclusion chromatography, dimer to monomer transition. The arrangement: species or system human. As to conditions: with Ac-CoA. (SEC sorts molecules by how far they enter the pores of the column.)
Series [1] relates to N-terminal acetyltransferase Naa50. Conditions: ref Evjenth et al., 2012; cited from earlier work.
For another series, the system named is other acetyltransferases. As to conditions: ref De Angelis et al., 1998; Thompson et al., 2001; cited from earlier work.
In series [2] the test system is substrate polypeptide MKAV24. Type of series: biochemical. Conditions: for Wild-type efficiency (%): catalytic efficiency relative to hNaa60 WT; for Kcat/Km: hNaa60 variant, substrate peptide MKAV24, 50 mM HEPES pH 7.5, 100 mM NaCl, 2 mM EDTA, DTNB, 412 nm; for catalytic efficiency (in words): β3–β4 loop contact mutants; for reduction in catalytic efficiency: substrate MKAV24, compared to hNaa60 WT; for change in Km (in words): substrate MKAV24, vs hNaa60 WT. The gist of the method:
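Purified hNaa60 variants (His-SUMO tag cleaved, nickel-purified) with peptide and Ac-CoA in assay buffer, quenched with 3.2 M guanidinium-HCl/100 mM sodium phosphate pH 6.8. CoA detected with DTNB (2 mM final) at 412 nm, negative-control background subtracted. Thiophenolate quantified with ε = 13.7 × 103 M−1 cm−1. Rates taken in the linear phase and fitted for kinetic constants.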

A short description of series [3]: DSF / purification stability of hNaa60 point mutants. Conditions: for initial fluorescence (in words): vs hNaa60 WT; for stability on purification (in words): data not shown.

In the case of `CC(=O)SCCNC(=O)CCNC(=O)[C@H](O)C(C)(C)COP(=O)(O)OP(=O)(O)OC[C@H]1O[C@@H](n2cnc3c(N)ncnc32)[C@H](O)[C@@H]1OP(=O)(O)O` [Ac-CoA, acetyl CoA], in the series on hNaa60 1–184, the “elution of hNaa60 1–184 (oligomeric state, in words)” value is recorded as “elutes at a column volume corresponding to twice the theoretical size of the enzyme”.

Turning to `CCNC(=O)CCNC(=O)[C@H](O)C(C)(C)COP(=O)(O)OP(=O)(O)OC[C@H]1O[C@@H](n2cnc3c(N)ncnc32)[C@H](O)[C@@H]1OP(=O)(O)O` [desulfoCoA], the “inhibitor type (Naa50)” value in series [1] was “competitive inhibitor”. Further, in the series on other acetyltransferases, the “inhibitor type (other acetyltransferases)” value was “competitive inhibitor”.

On to “D81A: hNaa60 point mutant, β3–β4 loop contact”, for which, in series [2] (substrate MKAV24), the “Wild-type efficiency (%)” value was determined as 136.9% and the “catalytic efficiency (in words)” value is given as “modest overall effect on catalytic efficiency”. The molecule also showed a Kcat/Km in series [2] of 518 M⁻¹ s⁻¹. Further, in series [3] (DSF), the “destabilization compared to hNaa60 WT (in words)” value is recorded as “clearly destabilized compared to hNaa60 WT” and the “initial fluorescence (in words)” value was “higher initial fluorescence”.

In the case of “H138A: hNaa60 point mutant, catalytic residue”, in series [3], the “stability on purification (in words)” value is “unstable and could not be purified”.

Regarding “H138F: hNaa60 point mutant, catalytic residue”, the “stability on purification (in words)” value in series [3] was “unstable and could not be purified”.

“I36A: hNaa60 point mutant, M1p hydrophobic pocket”: in series [2], the Kcat/Km was 60 M⁻¹ s⁻¹, the “reduction in catalytic efficiency” value is approximately 6 fold and the “change in Km (in words)” value is recorded as “small increase in Km”. Further, the “destabilization compared to hNaa60 WT (in words)” value in series [3] (DSF) is reported as “did not show any signs of destabilization”.

“I84A: hNaa60 point mutant, β3–β4 loop contact”: in series [2] (substrate MKAV24), the “Wild-type efficiency (%)” value turned out to be 200.4% and the “catalytic efficiency (in words)” value is “modest overall effect on catalytic efficiency”. For the same molecule, the Kcat/Km in series [2] is 758 M⁻¹ s⁻¹. For the same molecule, in series [3] (DSF), the “destabilization compared to hNaa60 WT (in words)” value was “clearly destabilized compared to hNaa60 WT” and the “initial fluorescence (in words)” value is on record as “higher initial fluorescence”.

Regarding “I167A: hNaa60 point mutant, M1p hydrophobic pocket”, the “Wild-type efficiency (%)” value in series [2] (substrate MKAV24) is reported as 33.3%. Besides, in series [2], the Kcat/Km turned out to be 123 M⁻¹ s⁻¹, the “reduction in catalytic efficiency” value was approximately 3 fold and the “change in Km (in words)” value is listed as “small increase in Km”.

For the molecule “L140A: hNaa60 point mutant, M1p hydrophobic pocket”, in series [2] (substrate MKAV24), the “Wild-type efficiency (%)” value is given as 56.0% and the “catalytic efficiency (kcat/Km) as fold of hNaa60 WT” value was “approximately 0.5 fold”. The same molecule gave a Kcat/Km in series [2] of 210 M⁻¹ s⁻¹.

Turning to P35A/I36A/I167A: hNaa60 triple mutant, in series [2] (substrate MKAV24), the “Wild-type efficiency (%)” value is less than 10% and the “catalytic activity (in words)” value is “not able to detect any catalytic activity”.

Take “P35A: hNaa60 point mutant, M1p hydrophobic pocket”: in series [2], the Kcat/Km is 60 M⁻¹ s⁻¹, the “reduction in catalytic efficiency” value is reported as approximately 6 fold and the “change in Km (in words)” value was “small increase in Km”.

For WT: wild-type hNaa60 enzyme, the “Wild-type efficiency (%)” value in series [2] (substrate MKAV24) is 100%. Also, the “melting point (apo)” value in series [3] (DSF, apo hNaa60) was found to be 47.9 °C.

In the case of “Y38A: hNaa60 point mutant, peptide anchoring residue”, in series [2] (substrate MKAV24), the “Wild-type efficiency (%)” value was less than 10% and the “catalytic activity (in words)” value is on record as “complete loss of catalytic activity”.

“Y97F: hNaa60 point mutant, catalytic residue”: in series [2] (substrate MKAV24), the “Wild-type efficiency (%)” value was less than 10% and the “catalytic activity (in words)” value was “complete loss of catalytic activity”.

With “Y164A: hNaa60 point mutant, β3–β4 loop contact”, in series [2] (substrate MKAV24), the “Wild-type efficiency (%)” value is reported as 141.7%. In series [2], this molecule returned a Kcat/Km of 535 M⁻¹ s⁻¹.

For “Y164F: hNaa60 point mutant, β3–β4 loop contact”, the “Wild-type efficiency (%)” value in series [2] (substrate MKAV24) was 154.9%. This molecule also showed a Kcat/Km in series [2] of 585 M⁻¹ s⁻¹. For the same molecule, the “destabilization compared to hNaa60 WT (in words)” value in series [3] (DSF) is on record as “clearly destabilized compared to hNaa60 WT”.

As to “Y165F: hNaa60 point mutant, peptide anchoring residue”, the “Wild-type efficiency (%)” value in series [2] (substrate MKAV24) turned out to be 24.4%. For the same molecule, in series [2], the Kcat/Km came out at 90 M⁻¹ s⁻¹ and the “reduction in catalytic efficiency” value is “approximately 4 fold”.

The record behind these values is article PMC4938767 (Structure (London, England : 1993), 2016).
